Reference: ChEMBL document CHEMBL3044849, “Synthesis and insecticidal activities of novel N-sulfenyl-N'-tert-butyl-N,N'-diacylhydrazines. 1. N-alkoxysulfenate derivatives” (2007)
Converted amounts (≈) assume the structure as drawn.

Tests used:
Format in all cases: functional
Mythimna separata [1] = assay: Stomach toxicity against fourth-instar larval stage of Mythimna separata (Oriental armyworm) in compound-pretreated corn leaves assessed as mortality at 25 mg/kg at 25+/-1 degC measured after 4 days
Mythimna separata [2] = assay: Stomach toxicity against fourth-instar larval stage of Mythimna separata (Oriental armyworm) in compound-pretreated corn leaves assessed as mortality at 50 mg/kg at 25+/-1 degC measured after 4 days
Mythimna separata [3] = assay: Stomach toxicity against fourth-instar larval stage of Mythimna separata (Oriental armyworm) in compound-pretreated corn leaves assessed as mortality at 10 mg/kg at 25+/-1 degC measured after 4 days
Mythimna separata [4] = assay: Toxic ratio of RH-5992 LD50 to compound LD50 for fourth-instar larval stage of Mythimna separata (Oriental armyworm) measured after 96 hr
Outline: (§1)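 Oriental armyworm fourth-instar larvae each received 0.306 µL of acetone dilution at varying concentrations on the thoracic tergite via platinum loop. Acetone-only control. Larvae were returned to rearing conditions at 25 ± 1 °C and mortality was scored 96 h after treatment. LD50 and LD90 were derived from triplicate treatments; ratios use reference over test values.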

Spodoptera litura = assay: Contact toxicity against fourth-instar larval stage of Spodoptera litura assessed as mortality at 25 +/-1 degC applied topically on the thoracic tergite measured per gm of larva after 48 hr
Outline: (§2)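 Fourth-instar larvae of tobacco cutworm, Asian corn borer and cotton bollworm were used. Compounds in acetone at five to seven concentrations; 1 µL applied to the thoracic tergite by automatic microapplicator. Acetone-only control. Usually 40 insects per dose, four replicates, kept under rearing conditions at 25 ± 1 °C. Mortality at 48 h gave LD50; ratios use reference LD50 over test LD50.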

Helicoverpa armigera = assay: Contact toxicity against fourth-instar larval stage of Helicoverpa armigeraassessed as mortality at 25 +/-1 degC applied topically on the thoracic tergite measured per gm of larva after 48 hr; outline: as §2
Mythimna separata [5] = assay: Stomach toxicity against fourth-instar larval stage of Mythimna separata (Oriental armyworm) in compound-pretreated corn leaves assessed as mortality at 5 mg/kg at 25+/-1 degC measured after 4 days
Mythimna separata [6] = assay: Toxic ratio of RH-5992 LD90 to compound LD90 for fourth-instar larval stage of Mythimna separata (Oriental armyworm) measured after 96 hr; outline: as §1
Spodoptera exigua [7] = assay: Toxic ratio of RH-5992 LC50 to compound LC50 for third-instar larval stage of Spodoptera exigua measured after 3 days by leaf-dip method
Spodoptera exigua [8] = assay: Toxic ratio of RH-5992 LC90 to compound LC90 for third-instar larval stage of Spodoptera exigua measured after 3 days by leaf-dip method
Ostrinia furnacalis = assay: Contact toxicity against fourth-instar larval stage of Ostrinia furnacalis (Asian corn borer) assessed as mortality at 25 +/-1 degC applied topically on the thoracic tergite measured per gm of larva after 48 hr; outline: as §2
Spodoptera exigua [9] = assay: Stomach toxicity against third-instar larval stage of Spodoptera exigua in cabbage leaves assessed as mortality at 25 +/-1 degC treated for 3 secs before larval infestation measured after 3 days by leaf-dip method; settings: for LC50: Spodoptera exigua, Instar larval stage, 72 h
Outline: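 Leaf-dip assay: fresh cabbage leaf discs (5 cm × 3 cm) were dipped 3 s in test solution and air-dried, then placed singly in boxes with five third-instar beet armyworm larvae per disc. Water- and acetone-treated leaves served as controls. Held at 25 ± 1 °C; percentage mortality was read 3 days after treatment, in triplicate.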

Mythimna separata [10] = assay: Stomach toxicity against fourth-instar larval stage of Mythimna separata (Oriental armyworm) in compound-pretreated corn leaves assessed as mortality at 2.5 mg/kg at 25+/-1 degC measured after 4 days
Mythimna separata [11] = assay: Contact toxicity against fourth-instar larval stage of Mythimna separata (Oriental armyworm) assessed as mortality at 25 +/-1 degC applied topically on the thoracic tergite measured per larva after 96 hr; outline: as §1
Mythimna separata [12] = assay: Stomach toxicity against fourth-instar larval stage of Mythimna separata (Oriental armyworm) in compound-pretreated corn leaves assessed as mortality at 100 mg/kg at 25+/-1 degC measured after 4 days

| SMILES | mortality at 25 mg/kg (Mythimna separata [1]) [%] | mortality at 50 mg/kg (Mythimna separata [2]) [%] | mortality at 10 mg/kg (Mythimna separata [3]) [%] | mortality at 5 mg/kg (Mythimna separata [5]) [%] | mortality at 2.5 mg/kg (Mythimna separata [10]) [%] | further results |
| --- | --- | --- | --- | --- | --- | --- |
| COSN(C(=O)c1ccccc1)N(C(=O)c1ccccc1)C(C)(C)C | 100 | 100 | 0 |  |  |  |
| CCc1ccc(C(=O)N(SOC)N(C(=O)c2cc(C)cc(C)c2)C(C)(C)C)cc1 | 100 |  | 100 | 100 | 100 | Ratio (Mythimna separata [4]): 141; LD50 (Spodoptera litura): 16.061 µg; LD50 (Helicoverpa armigera): 73.907 µg; Ratio (Mythimna separata [6]): 154; RatioLC50 (Spodoptera exigua [7]): 3.4; Ratio (Spodoptera exigua [8]): 5.1; LD50 (Ostrinia furnacalis): 44.961 µg; LC90 (Spodoptera exigua [9]): 524.29 µg/mL (≈ 1260 µM); LC50 (Spodoptera exigua [9]): 24.4 µg/mL (≈ 58.7 µM); LD50 (Mythimna separata [11]): 0.0195 µg; LD90 (Mythimna separata [11]): 0.0479 µg |
| CCOSN(C(=O)c1ccc(CC)cc1)N(C(=O)c1cc(C)cc(C)c1)C(C)(C)C | 100 | 100 | 100 | 100 | 70 |  |
| CCCOSN(C(=O)c1ccc(CC)cc1)N(C(=O)c1cc(C)cc(C)c1)C(C)(C)C | 100 | 100 | 100 | 90 | 80 |  |
| CCc1ccc(C(=O)N(SOC(C)C)N(C(=O)c2cc(C)cc(C)c2)C(C)(C)C)cc1 | 100 | 100 | 100 | 100 | 50 |  |
| CCCCOSN(C(=O)c1ccc(CC)cc1)N(C(=O)c1cc(C)cc(C)c1)C(C)(C)C | 100 | 100 | 100 | 100 | 90 |  |
| CCc1ccc(C(=O)N(SOCC(C)C)N(C(=O)c2cc(C)cc(C)c2)C(C)(C)C)cc1 |  |  |  | 100 | 80 |  |
| CCc1ccc(C(=O)N(SOC(C)(C)C)N(C(=O)c2cc(C)cc(C)c2)C(C)(C)C)cc1 | 100 | 100 | 100 | 70 | 60 |  |
| CCCCCOSN(C(=O)c1ccc(CC)cc1)N(C(=O)c1cc(C)cc(C)c1)C(C)(C)C |  |  |  | 100 | 100 |  |
| CCc1ccc(C(=O)N(SOC(C)(C)CC)N(C(=O)c2cc(C)cc(C)c2)C(C)(C)C)cc1 |  |  |  | 80 | 70 |  |
| CCc1ccc(C(=O)N(SOCc2ccccc2)N(C(=O)c2cc(C)cc(C)c2)C(C)(C)C)cc1 |  |  |  | 90 | 70 |  |
| CCc1ccc(C(=O)N(SOCCc2ccccc2)N(C(=O)c2cc(C)cc(C)c2)C(C)(C)C)cc1 |  |  |  | 90 | 50 |  |
| CCc1ccc(C(=O)N(SOCCF)N(C(=O)c2cc(C)cc(C)c2)C(C)(C)C)cc1 |  |  |  | 100 | 70 |  |
| CCc1ccc(C(=O)N(SOCC(F)(F)F)N(C(=O)c2cc(C)cc(C)c2)C(C)(C)C)cc1 |  |  |  | 100 | 90 |  |
| CCc1ccc(C(=O)N(SOCCOC)N(C(=O)c2cc(C)cc(C)c2)C(C)(C)C)cc1 |  |  |  | 90 | 70 |  |
| CCOCCOSN(C(=O)c1ccc(CC)cc1)N(C(=O)c1cc(C)cc(C)c1)C(C)(C)C |  |  |  | 100 | 90 |  |
| COSN(C(=O)c1ccc2c(c1C)OC(C)C2)N(C(=O)c1cc(C)cc(C)c1)C(C)(C)C (stereo not drawn) |  |  |  |  | 80 |  |
| CCOSN(C(=O)c1ccccc1)N(C(=O)c1ccccc1)C(C)(C)C | 0 | 85 |  |  |  | mortality at 100 mg/kg (Mythimna separata [12]): 100% |
| CCCOSN(C(=O)c1ccccc1)N(C(=O)c1ccccc1)C(C)(C)C | 50 | 90 | 10 |  |  |  |
| CC(C)OSN(C(=O)c1ccccc1)N(C(=O)c1ccccc1)C(C)(C)C | 100 | 100 | 10 |  |  |  |
| CC(C)(C)OSN(C(=O)c1ccccc1)N(C(=O)c1ccccc1)C(C)(C)C | 100 | 100 | 10 |  |  |  |
| Cc1cc(C)cc(C(=O)N(NC(=O)c2ccc3c(c2C)OC(C)C3)C(C)(C)C)c1 (stereo not drawn) [FUXIAN] |  |  |  | 100 | 90 |  |
| CC(C)(C)N(NC(=O)c1ccccc1)C(=O)c1ccccc1 [RH-5849] | 70 | 100 | 0 |  |  |  |
| CCc1ccc(C(=O)NN(C(=O)c2cc(C)cc(C)c2)C(C)(C)C)cc1 [TEBUFENOZIDE] |  |  | 100 | 95 | 55 | Ratio (Mythimna separata [4]): 100; LD50 (Spodoptera litura): 527.12 µg; LD50 (Helicoverpa armigera): 1311.9 µg; Ratio (Mythimna separata [6]): 100; RatioLC50 (Spodoptera exigua [7]): 1; Ratio (Spodoptera exigua [8]): 1; LD50 (Ostrinia furnacalis): 59.414 µg; LC90 (Spodoptera exigua [9]): 2648.6 µg/mL (≈ 7510 µM); LC50 (Spodoptera exigua [9]): 83.4 µg/mL (≈ 237 µM); LD50 (Mythimna separata [11]): 0.0275 µg; LD90 (Mythimna separata [11]): 0.0739 µg |
